Measurements published in publication PMC4864154 (Journal of molecular biology, 2014).
Where two headings read alike, the source gives them in different places.

What was measured:
GluN1-I619G/2A = GluN1-I619G/2A (Rattus norvegicus, UniProt P35439+Q00959, I619G); type: cell-based
Method in brief: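 Xenopus oocytes were injected with cRNA for rat GluN1-1a I619G (site-directed mutant, sequence-verified) at 1 ng and WT GluN2A at 10 ng per oocyte. Two-electrode voltage clamp at -60 mV in buffer of 115 mM NaCl, 2 mM KCl, 5 mM HEPES and 1.8 mM BaCl2, pH 7.6. Percent steady-state block of agonist-evoked current by 100 nM test compound or 0.5 mM Mg2+. Mean + SEM from 4–8 oocytes; ANOVA against WT.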

[1] = biological target: GluN2A N614 Gly-substituted GluN1/2A (Rattus norvegicus, UniProt P35439+Q00959, N614G); type: cell-based; settings: 100 nM ArgTX-636, -60 mV
Method in brief: (§1)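 Rat GluN1-1a and GluN2A cDNAs carrying Gly substitutions made by site-directed mutagenesis and sequence-verified. Xenopus oocytes were each injected with cRNA (1 ng GluN1, 10 ng GluN2A). Two-electrode voltage clamp at -60 mV in buffer of 115 mM NaCl, 2 mM KCl, 5 mM HEPES and 1.8 mM BaCl2, pH 7.6. Percent block of agonist-evoked steady-state current by 100 nM test compound. Mean + SEM from 4–8 oocytes; ANOVA against WT.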

[2] = tested on: GluN1/2A and GluN1/2B over GluN1/2C and GluN1/2D NMDAR subtypes; settings: ref [44]; [48]; cited from earlier work
[3] = biological target: GluN2A S616 Gly-substituted GluN1/2A (Rattus norvegicus, UniProt P35439+Q00959, S616G); type: cell-based; settings: 100 nM ArgTX-636, -60 mV
Method in brief: as §1

[4] = biological target: GluN2A V617 Gly-substituted GluN1/2A (Rattus norvegicus, UniProt P35439+Q00959, V617G); type: cell-based; settings: 100 nM ArgTX-636, -60 mV
Method in brief: as §1

[5] = biological target: GluN2A N615 Gly-substituted GluN1/2A (Rattus norvegicus, UniProt P35439+Q00959, N615G); type: cell-based; settings: 100 nM ArgTX-636, -60 mV
Method in brief: as §1

GluN1-N616G/2A = GluN1-N616G/2A (Rattus norvegicus, UniProt P35439+Q00959, N616G); type: cell-based
Chain of GluN1-N616G/2A (Q00959 23-1464, other chains not shown): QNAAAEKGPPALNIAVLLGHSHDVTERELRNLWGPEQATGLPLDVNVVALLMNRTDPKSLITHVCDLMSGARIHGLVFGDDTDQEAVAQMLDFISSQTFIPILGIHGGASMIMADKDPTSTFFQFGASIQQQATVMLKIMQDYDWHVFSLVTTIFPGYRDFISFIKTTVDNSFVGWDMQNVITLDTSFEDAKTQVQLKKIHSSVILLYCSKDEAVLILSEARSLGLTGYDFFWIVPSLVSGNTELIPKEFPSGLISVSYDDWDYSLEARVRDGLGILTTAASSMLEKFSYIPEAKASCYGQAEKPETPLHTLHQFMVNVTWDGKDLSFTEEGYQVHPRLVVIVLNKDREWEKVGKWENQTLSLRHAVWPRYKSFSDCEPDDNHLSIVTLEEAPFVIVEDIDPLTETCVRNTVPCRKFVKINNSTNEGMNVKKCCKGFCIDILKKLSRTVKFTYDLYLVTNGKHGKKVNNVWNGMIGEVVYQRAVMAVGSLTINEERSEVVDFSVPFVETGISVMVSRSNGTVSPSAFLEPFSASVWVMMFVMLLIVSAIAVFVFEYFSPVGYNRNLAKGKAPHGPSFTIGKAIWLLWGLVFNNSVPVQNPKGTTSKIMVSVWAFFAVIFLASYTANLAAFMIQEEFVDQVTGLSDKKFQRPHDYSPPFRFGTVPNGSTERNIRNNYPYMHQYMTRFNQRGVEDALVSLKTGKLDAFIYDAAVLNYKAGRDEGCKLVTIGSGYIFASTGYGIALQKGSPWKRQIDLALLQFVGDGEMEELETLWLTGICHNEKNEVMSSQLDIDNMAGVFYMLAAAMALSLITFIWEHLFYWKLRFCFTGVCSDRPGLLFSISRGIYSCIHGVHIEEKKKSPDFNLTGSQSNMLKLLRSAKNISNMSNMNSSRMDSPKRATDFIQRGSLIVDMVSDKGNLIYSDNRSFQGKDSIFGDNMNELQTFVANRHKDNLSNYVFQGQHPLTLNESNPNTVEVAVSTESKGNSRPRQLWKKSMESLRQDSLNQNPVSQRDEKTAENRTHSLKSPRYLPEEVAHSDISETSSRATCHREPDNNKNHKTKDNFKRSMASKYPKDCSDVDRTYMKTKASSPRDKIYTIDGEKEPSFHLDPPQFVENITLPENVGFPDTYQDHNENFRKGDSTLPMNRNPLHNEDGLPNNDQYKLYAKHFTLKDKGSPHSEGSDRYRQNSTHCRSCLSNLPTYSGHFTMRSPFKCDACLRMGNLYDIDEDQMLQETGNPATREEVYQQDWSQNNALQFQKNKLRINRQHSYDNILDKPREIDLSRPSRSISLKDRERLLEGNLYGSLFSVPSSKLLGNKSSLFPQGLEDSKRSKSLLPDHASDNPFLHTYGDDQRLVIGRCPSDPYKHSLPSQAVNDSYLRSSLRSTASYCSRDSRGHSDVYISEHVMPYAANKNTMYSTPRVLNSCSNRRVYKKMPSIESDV

[6] = biological target: GluN1 S617 Gly-substituted GluN1/2A (Rattus norvegicus, UniProt P35439+Q00959, S617G); type: cell-based
[7] = biological target: recombinant GluN1/2A receptors (Rattus norvegicus, UniProt P35439+Q00959); type: cell-based
Chain of recombinant GluN1/2A receptors (Q00959 23-1464, other chains not shown): as above

[8] = biological target: GluN1 E621 Gly-substituted GluN1/2A (Rattus norvegicus, UniProt P35439+Q00959, E621G); type: cell-based; settings: 100 nM ArgTX-636, -60 mV
Method in brief: as §1

WT GluN1/2A = WT GluN1/2A (Rattus norvegicus, UniProt P35439+Q00959); assay: Two-electrode voltage-clamp, steady-state block in Xenopus oocytes, WT receptor; type: cell-based
[9] = holding potential -80 mV, Glu 100 μM, Gly 50 μM, HEK293

Chain of GluN1-I619G/2A (Q00959 23-1464, other chains not shown): as above

NC(=O)C[C@H](NC(=O)Cc1ccc(O)cc1O)C(=O)NCCCCCNCCCNCCCNC(=O)[C@@H](N)CCCN=C(N)N [ArgTX-636, argiotoxin-636]
percent steady-state block (GluN1-I619G/2A; 100 nM ArgTX-636, -60 mV, GluN1 I619G): less than 15% | percent steady-state block [1]: ~100% | selectivity for GluN1/2A and GluN1/2B over GluN1/2C and GluN1/2D [2]: more than 20 fold | percent steady-state block [3]: ~100% | percent steady-state block [4]: ~100% | percent steady-state block [5]: ~100% | percent steady-state block (GluN1-N616G/2A; 100 nM ArgTX-636, -60 mV, GluN1 N616G): 78% | percent steady-state block ([6]; 100 nM ArgTX-636, -60 mV, GluN1 S617G): less than 15% | decrease in dissociation rate over -60 to -100 mV ([7]; 500 nM ArgTX-636, -60 to -100 mV range): less than 2 fold | increase in rate of onset of block per 20-mV negative depolarization ([7]; 500 nM ArgTX-636, membrane potential below -60 mV): approximately 5 fold | steady-state block of the current ([7]; 500 nM ArgTX-636 for 6 s, 100 μM Glu, -80 mV): 96 ± 1% | fold higher association rate constant compared to memantine ([7]; ArgTX-636 Kon vs literature memantine Kon): approximately 10 fold | association rate constant (Kon) with the open channel [7, 9]: 4.4 ± 0.3 × 10^6 M^-1 s^-1 | dissociation rate constant (Koff) with the open channel [7, 9]: 0.36 ± 0.09 s⁻¹ | mechanism of block (trapping) ([7]; recovery after wash in absence of agonist, 500 nM ArgTX-636, -80 mV): trapping blocker | percent steady-state block [8]: less than 15%

C[C@]12N[C@H](Cc3ccccc31)c1ccccc12 [MK-801, dizocilpine]
percent steady-state block (WT GluN1/2A): 75% | percent steady-state block (GluN1-N616G/2A): less than 40% | percent steady-state block [6]: less than 40%

[Mg+2] [Mg^2+]
percent steady-state block (GluN1-I619G/2A; 0.5 mM Mg^2+, GluN1-I619G/2A): 53% | percent steady-state block (WT GluN1/2A; 0.5 mM Mg^2+, WT): 88% | percent steady-state block (GluN1-N616G/2A; 0.5 mM Mg^2+, GluN1-N616G/2A): 28%
